High-throughput results: PubChem, The Scripps Research Institute Molecular Screening Center
rCAG RNA binder = binders of r(CAG) RNA repeats, primary screen, biochemical, fluorescence; 370,000 tested, 1.3% active; inhibition, % at 3 µM; AID 651821, 2012; r(CAG) RNA repeat, TO-PRO-1 dye displacement fluorescence;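 active = inhibition above the plate cutoff, the mean of all test compounds on that plate plus 3 SD, cut at about 35% in these data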;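 note: 0% = DMSO alone and 100% = 100 µM mitoxantrone as full dye displacement; higher means more dye released from RNA so lower well fluorescence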
PRMT1 inh = PRMT1 methyltransferase inhibitors, primary screen, biochemical, fluorescence polarization. inhibition, % at 2.79 µM. AID 652257, 2013. 370,000 tested, 1.3% active. recombinant PRMT1, activity-based probe fluorescence polarization;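 active = inhibition above about 21% made by adding two undisclosed values, limit read from the data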
HTRA1 inhibitor = HTRA1 serine protease inhibitors, primary screen, biochemical, fluorescence polarization, HTS | Q92743 | recombinant HTRA1, FP-rhodamine activity-based probe | inhibition, % at 5.96 µM | 340,000 tested, 0.5% active; in the data active = inhibition above about 36%;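 note: 0% = enzyme with DMSO and 100% = wells lacking enzyme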
ABHD4 inh = ABHD4 inhibitors, primary screen, biochemical, fluorescence polarization, mouse; (Lyso)-N-acylphosphatidylethanolamine lipase (Mus musculus), Q8VD66; purified mABHD4, FP-Rh probe fluorescence polarization; inhibition, % at 8.92 µM; 370,000 tested, 0.54% active; AID 720543, 2013;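 active = inhibition exceeding the mean over every tested compound plus 3 SD, cut at about 30% in these data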;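 note: 0% = plate median of compound wells and 100% = S159A mutant with DMSO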
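system = mouse ABHD4 enzyme, wild type | medium = HEPES pH 7.0, NaCl, Pluronic buffer | also added = FP-Rh probe | incubation = Enzyme–compound pre-incubation 45 min, then probe 60 min, both 25 °C | technique = fluorescence polarization, excitation 525 nm, emission 598 nm, BODIPY TMR filters | controls = S159A mutant high control, sample median low control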
SIAE inh = human SIAE inhibitors, primary screen, biochemical, fluorescence polarization, FP-Rh probe, 1536-well HTS | Sialate O-acetylesterase (Homo sapiens), Q9HAT2 | SIAE FP-Rh probe binding | inhibition, % at 9.66 µM | 370,000 tested, 0.69% active | AID 1053197, 2014;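 active = inhibition above a cutoff: mean of compounds within the control limits plus 3 SD of those, cut at about 17% in these data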;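 note: 0% = plate median of compound wells and 100% = probe without SIAE protein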
Target sequence (Q9HAT2 whole entry, looked up): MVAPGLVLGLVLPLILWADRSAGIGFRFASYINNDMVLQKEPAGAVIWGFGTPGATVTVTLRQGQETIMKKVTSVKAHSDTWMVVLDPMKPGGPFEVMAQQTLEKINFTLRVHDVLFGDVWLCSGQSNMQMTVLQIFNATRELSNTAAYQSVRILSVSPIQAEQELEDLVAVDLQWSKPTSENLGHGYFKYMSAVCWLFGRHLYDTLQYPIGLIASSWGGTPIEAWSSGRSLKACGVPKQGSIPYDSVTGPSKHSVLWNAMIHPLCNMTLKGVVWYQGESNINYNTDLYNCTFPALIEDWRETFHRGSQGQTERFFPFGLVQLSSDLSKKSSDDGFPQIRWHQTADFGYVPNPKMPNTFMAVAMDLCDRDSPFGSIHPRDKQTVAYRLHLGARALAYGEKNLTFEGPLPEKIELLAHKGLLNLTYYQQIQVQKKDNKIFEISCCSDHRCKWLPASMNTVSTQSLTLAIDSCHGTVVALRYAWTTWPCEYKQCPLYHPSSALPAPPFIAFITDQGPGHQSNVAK
rCAG binder conf = small molecules binding CAG repeat RNA – biochemical, fluorescence, confirmation. shares compounds with rCAG RNA binder. r(CAG) RNA repeat, TO-PRO-1 dye displacement fluorescence. inhibition, % at 3 µM. 4,300 tested, 70% active;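 active = inhibition above a per-plate cutoff, the mean inhibition of sample wells plus 3 SD, cut at about 35% in these data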;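 note: loss of TO-PRO-1 fluorescence as compound displaces dye from 1x1 AA loop RNA; 0% = DMSO only wells and 100% = 100 µM mitoxantrone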
dCAG dye counter = displacement of TO-PRO-1 from CAG DNA duplex, counter-screen for rCAG RNA repeat binder project, biochemical, fluorescence, TO-PRO-1 dye, d(CAG) DNA oligo; shares compounds with rCAG RNA binder; d(CAG) DNA oligo TO-PRO-1 dye displacement; inhibition, % at 3 µM; 4,300 tested, 94% active; AID 652068, 2013;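 active = inhibition above its plate's cutoff, the mean test-well inhibition plus 3 SD, cut at about 4.8% in these data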;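 note: 0% = DNA dye mix with DMSO and 100% = 100 µM mitoxantrone; hits displace the dye from DNA and so lower well fluorescence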
dCAG dye DR = inhibitors of DNA CAG/GTC TO-PRO-1 complex, dose response, counter-screen for rCAG RNA repeat binder project, biochemical, fluorescence, TO-PRO-1 dye; IC50, µM; shares compounds with rCAG RNA binder; AID 686960, 2013; 250 tested, 20% active; DNA CAG/GTC duplex TO-PRO-1 dye displacement fluorescence; in the data active = IC50 below about 10 µM
* marks the source's active call; other numbers are inactive results; i = inactive; nt = no result shown. A selection: hits, their analogues and other compounds. The true share with any hit is near 3.3%.

SMILES	rCAG RNA binder	PRMT1 inh	HTRA1 inhibitor	ABHD4 inh	SIAE inh	rCAG binder conf	dCAG dye counter	others
O=C(COc1cccc2ccccc12)Nc1cc(Cl)ccc1C(=O)O	75*	-2	-74	-60	-29	70*	30*	dCAG dye DR=i
Cc1c(CC(=O)O)c(=O)oc2cc(OCc3ccc(Cl)cc3)ccc12	38*	-3	1	9	-2	33	6.9*
Cc1nn(CCc2nn[nH]n2)c2nc(-c3ccc(Br)cc3)cc(C(F)(F)F)c12	44*	-2	-4	-4	-9	71*	25*	dCAG dye DR=i
COc1ccc(OC)c(NC(=O)c2c(NC(=O)CCC(=O)O)sc3c2CCCCC3)c1	41*	17	9	17	12	49*	17*
COc1cc(/C=N/Nc2nc(C)nc3c2cnn3-c2ccccc2)ccc1O	41*	11	4	5	11	27	9.7*
CC1(C(=O)NS(=O)(=O)c2cccs2)CCN1C(=O)Cc1ccc(Cl)cc1Cl (stereo unspecified)	10	-4	nt	-3	-1	nt	nt
Cc1noc(NS(=O)(=O)c2ccc(NC(=O)C34CC5CC(C3)CC(n3cnc(Br)n3)(C5)C4)cc2)c1C	41*	1	5	3	6	29	7.6*
CC(C)Oc1cccc(C(=O)NC(=S)NCc2cccnc2)c1	1	1	1	2	-30	nt	nt
COc1ccc(NS(=O)(=O)c2cccc(C(=O)NCc3ccccn3)c2)cc1	-1	1	2	-4	6	nt	nt
O=C(N[C@@H](Cc1c[nH]c2ccccc12)C(=O)O)C1CCN(S(=O)(=O)c2cccs2)CC1	12	-4	3	19	-4	nt	nt
CCCC(=O)N1CCC1(C)C(=O)NS(=O)(=O)c1cc(C)ccc1F (stereo unspecified)	2	0	nt	0	2	nt	nt
Cc1ccc([C@@H]2CC=C(C(=O)O)[C@H](c3cccc(F)c3)N2S(=O)(=O)c2ccccc2C)cc1	76*	-1	-16	6	0	67*	28*
Cc1ccc(-c2nn(CCC(=O)O)cc2/C=C\C(=O)c2ccc(Br)cc2)cc1	68*	-1	-57	-34	-21	74*	32*	dCAG dye DR=i
O=C(O)/C=C/C(=O)Nc1ccc(S(=O)(=O)Nc2nccs2)cc1	5	10	1	-6	-3	nt	nt
CCOC(=O)[C@]12CCCC3=C1N(CCC3)C(=O)[C@@H](CC(=O)NCc1cccc(C(F)(F)F)c1)C2	-1	8	nt	4	-2	nt	nt
CN(CC(=O)Nc1ccccc1Cl)C(=O)COC(=O)CSc1ccc(F)cc1	-4	-5	3	-3	-2	nt	nt
O=C(N/N=C/c1cc(Br)ccc1O)c1ccncc1	5	-7	12	9	-1	nt	nt
O=C(c1cccs1)n1ccc2ccc(-c3ccc4ccn(Cc5ccccc5)c4c3)cc21	20	3	nt	-13	-14	nt	nt
O=C(Nc1ccccc1C(=O)O)c1cccc(S(=O)(=O)Nc2ccc(Br)cc2)c1	80*	1	-65	-71	-54	58*	21*
O=C(NCCc1ccccc1)OCc1cn(-c2ccc(Cl)cc2)nn1	0	-2	nt	1	-6	nt	nt
O=C(CSc1ncnc2nc[nH]c12)Nc1nnc(SCc2ccc(Cl)c(Cl)c2)s1	42*	1	-55	-9	-28	61*	24*
CCCc1cc(=O)[nH]c(SCC(=O)Nc2c(C)cccc2C)n1	nt	nt	6	nt	nt	nt	nt
COc1ccccc1/C=C/C=C1N=C(/C=C/c2ccc(Cl)cc2)OC/1=O	54*	0	-21	20	-14	37*	10*
O=C(CNC(=O)C(c1ccccc1)c1ccccc1)N/N=C/c1ccc(O)c([N+](=O)[O-])c1	44*	5	2	17	-2	22	4.7*
Cc1cccc(NC(=O)CNC(=O)[C@H]2O[C@@H](n3cnc4c(N)ncnc43)[C@H](O)[C@@H]2O)c1C	1	0	nt	-5	-4	nt	nt
SMILES	rCAG RNA binder	PRMT1 inh	HTRA1 inhibitor	ABHD4 inh	SIAE inh	rCAG binder conf	dCAG dye counter	others
COc1ccc(CN(CCN2CCOCC2)C(=O)c2cc(Cl)ccc2F)cc1OC	1	-2	nt	0	-5	nt	nt
COc1cccc([C@@H]2CC=C(C(=O)O)[C@H](c3cccc(Cl)c3)N2S(=O)(=O)c2ccc(C)cc2)c1	62*	2	-21	27	7	63*	26*
Cc1c(OC(C(=O)O)c2ccccc2)ccc2c(-c3ccccc3)cc(=O)oc12 (stereo unspecified)	37*	2	-5	-1	-5	38*	9.0*
COc1ccccc1C(=O)N1CCN(C(=O)[C@@H](Cc2ccccc2)NC(=O)[C@H]2O[C@@H](n3cnc(C(N)=O)n3)[C@H](O)[C@@H]2O)CC1	-1	6	nt	-2	11	nt	nt
CC(=O)c1ccc(S(=O)(=O)N2CCN(C(=O)c3cccc(S(=O)(=O)N4CC(C)OC(C)C4)c3)CC2)cc1 (stereo unspecified)	5	-2	-1	-2	3	nt	nt
COc1cccc(C2C(C(=O)OC(C)C)=C(C)N=c3s/c(=C\c4ccc(C(=O)O)cc4)c(=O)n32)c1 (stereo unspecified)	19	8	-6	-2	-9	nt	nt
C#CC1c2ccccc2CCN1CC=C (stereo unspecified)	1	-4	nt	6	1	nt	nt
COC(=O)C[C@H]1CC[C@@H]2[C@H](COc3ccc(NC(=O)c4cccc(F)c4)cc3C(=O)N2C)O1	0	-2	nt	1	2	nt	nt
O=C(O)CC/C(=C\c1ccccc1[N+](=O)[O-])c1nc2ccccc2s1	19	2	4	-1	-10	nt	nt
COC(=O)[C@]12C[C@H](CC(=O)NCC3CCCCC3)C(=O)N(Cc3ccccc3)C1=C[C@H](C(C)C)O[C@@H]2C1CC1	2	-5	nt	-14	0	nt	nt
Cc1ccc(NS(=O)(=O)c2ccc3[nH]c(=O)c(=O)[nH]c3c2)cc1Cl	13	2	-8	-14	-6	nt	nt
Cc1ccc(C2(C)NC(=O)N(CC(=O)Nc3ccc(S(=O)(=O)Nc4nccs4)cc3)C2=O)cc1 (stereo unspecified)	51*	7	-5	2	-10	31	12*
